Drawing on ChEMBL document CHEMBL1240469, “In vitro and in vivo studies on stilbene analogs as potential treatment agents for colon cancer” (Eur J Med Chem, 2010), this text covers Drug uptake, IC50 and Activity for 14 molecules.

The source made the active and inactive calls. The calls are words filed in the database; no cut-off is given here.

One data set has as its system Serum. The data set is described as follows: Drug level in SCID mouse serum at 10 mg/kg, ip by GC-MS analysis. Type of data set: ADME, organism-based. Also on record: dose 10 mg/kg, route intraperitoneal. As to conditions: in vivo. The essentials: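 Blood taken at autopsy from xenografted SCID mice after 3 weeks of daily i.p. dosing at 10 mg/kg. Serum (50 μL) was incubated with 1 M sodium acetate pH 5 for 60 min at 37 °C, extracted 3× with ethyl acetate, dried and redissolved. Analysed by GC-MS on a DB-5 column, with quantification against external-standard calibration curves at m/z 255, 298 or 270. Values given as mean ± std.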

Data set [1] relates to HT-29. The data set is described as follows: Cytotoxicity against human HT-29 cells after 3 days by [3H]thymidine incorporation assay. Type of data set: functional, cell-based. The essentials:
(§1)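 Cells kept in DMEM with 10% FBS at 37 °C, 5% CO2, then plated at 20,000 cells/well. Exposed to a range of concentrations for 3 days at 37 °C, final DMSO 0.1% or less, with DMSO controls. IC50 reported.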
In general terms: Incorporation of labelled thymidine or its analogues reports DNA synthesis.

The next data set relates to Caco-2. The data set is described as follows: Cytotoxicity against human Caco-2 cells after 3 days by [3H]thymidine incorporation assay. Type of data set: functional, cell-based. The essentials:
as §1

Data set [2] concerns HT-29. The data set is described as follows: Antitumor activity against human HT-29 cells xenografted in SCID mouse assessed as reduction tumor volume at 10 mg/kg, ip qd for 3 weeks (reference value: 1087 +/- 138.9 mm'3). In kind it is functional. The note with it: route intraperitoneal. For orientation: A xenograft is tissue or cells of one species grown in another, often human tumour cells in immunodeficient mice.

The subject of data set [3] is HT-29. The data set is described as follows: Antitumor activity against human HT-29 cells xenografted in SCID mouse assessed as reduction tumor weight at 10 mg/kg, ip qd for 3 weeks (reference value: 0.72 +/- 0.1 g). Type of data set: functional. The note with it: route intraperitoneal.
The subject of the next data set is Mus musculus. The data set is described as follows: Toxicity in SCID mouse assessed as effect on body weight at 10 mg/kg, ip qd for 3 weeks (reference value: 20.4 +/- 0.4 g). Also on record: dose 10 mg/kg, route intraperitoneal. In kind it is organism-based. As to conditions: in vivo, 504 h.
In data set [4] the test system is HT-29. The data set is described as follows: Induction of apoptosis in human HT-29 cells assessed as caspase3 activity. In kind it is functional, cell-based.
Data set [5] has as its system HT-29. The data set is described as follows: Induction of apoptosis in human HT-29 cells assessed as PARP cleavage. In kind it is functional, cell-based.
Data set [6] concerns HT-29. The experiment in a line: Reduction of proliferating cell nuclear antigen level in human HT-29 cells by immunohistochemistry analysis. Type of data set: functional, cell-based. The essentials:
(§2)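 Paraffin sections of xenograft tumors, 4 μm thick, incubated overnight with anti-PCNA (1:1000) or anti-p27 (1:50), then biotinylated secondary, avidin-biotin peroxidase and diaminobenzidine, with hematoxylin counterstain. Five random fields per slide were imaged at 400×. PCNA was reported as labeling index (positive cells/total ×100, averaged per tumor); p27 as integrated optical density averaged per tumor and per group; ± SE.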

In data set [7] the test system is HT-29. The experiment in a line: Up-regulation of p27 expression level in human HT-29 cells by Western blotting. In kind it is functional, cell-based. The essentials: (§3)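 Xenograft tumors from treated SCID mice were homogenized in lysis buffer and pooled by group. Primary antibodies (PCNA or p27) were applied overnight at 4 °C, followed by HRP secondary for 1 h. Bands detected by chemiluminescence, with β-actin as loading control.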
For orientation: In western blotting, separated proteins are transferred to a membrane and probed.

For data set [8], the system named is HT-29. The experiment in a line: Up-regulation of p27 expression level in human HT-29 cells by immunohistochemistry analysis. In kind it is functional, cell-based. The essentials: as §2
Data set [9] deals with HT-29. The experiment in a line: Reduction of proliferating cell nuclear antigen level in human HT-29 cells by Western blotting. Type of data set: functional, cell-based. The method, boiled down: as §3

In the data set with Serum, `COc1cc(/C=C\c2ccc(N)cc2)cc(OC)c1` showed a Drug uptake of 109.1 ng/mL.

As usually defined, the IC50 is the point on the concentration scale where inhibition reaches its midpoint. A low value points to greater potency in that assay. Regarding `COc1cc(/C=C/c2ccc(S)cc2)cc(OC)c1`, the concentration for half-maximal inhibition (IC50) with HT-29 [1] and in the data set with Caco-2 was over 10 µM in each case.

Turning to `COC(=O)c1ccc(/C=C\c2cc(OC)cc(OC)c2)cc1`, the Drug uptake in the data set with Serum worked out at 18.8 ng/mL.

`COc1cc(/C=C/c2ccc(OC3OC(CO)C(O)C(O)C3O)cc2)cc(OC)c1` (stereo not drawn): the half-maximal inhibitory concentration (IC50) in the data set with HT-29 [1] and in the data set on Caco-2 was over 10 µM in each case.

Consider `COc1cc(/C=C/c2ccc(F)cc2)cc(OC)c1`, for which the IC50 with HT-29 [1] and with Caco-2 was over 10 µM in each case.

For the molecule `COc1ccc(/C=C\c2cc(O)cc(O)c2)cc1`, the half-inhibitory concentration (IC50) with HT-29 [1] and in the data set with Caco-2 was over 30 µM in each case.

Take `COc1cc(/C=C/c2ccc(N)cc2)cc(OC)c1`: the Drug uptake in the data set on Serum came out at 99 ng/mL.

For `COc1cc(/C=C\c2ccc(F)cc2)cc(OC)c1`, the half-inhibitory concentration (IC50) in the data set on HT-29 [1] and in the data set with Caco-2 was over 10 µM each time.

For `COC(=O)c1ccc(/C=C/c2cc(OC)cc(OC)c2)cc1`, in the data set with Serum, the Drug uptake was 54.6 ng/mL.

In the case of `COc1cc(O)cc(/C=C/c2ccc(O)cc2)c1`, the IC50 in the data set on HT-29 [1] amounted to 33.5 µM; in the data set on Caco-2 it was 19.2 µM.

For `COc1ccc(/C=C\c2cc(OC)cc(OC)c2)cc1` [8Z-3,4',5-TRIMETHOXYSTILBENE], the Drug uptake in the data set on Serum worked out at 15.5 ng/mL. In addition, the Activity is listed as 1023.6 mm3 with HT-29 [2], 0.61 g in the data set on HT-29 [3] and 19.8 g in the data set with Mus musculus. The IC50 was found to be 0.04 µM with HT-29 [1] and 0.08 µM in the data set on Caco-2.

For the molecule `COc1cc(/C=C/c2ccc(O)cc2)cc(OC)c1` [PTEROSTILBENE], the half-maximal inhibitory concentration (IC50) is 23.8 µM with HT-29 [1] and 14.5 µM in the data set on Caco-2.

For the molecule `COc1ccc(/C=C/c2cc(O)cc(O)c2)cc1` [RESVERATROL 4'-METHYL ETHER], the values for the half-maximal inhibitory concentration (IC50) in the data set on HT-29 [1] and in the data set with Caco-2 were 24.5 µM and over 30 µM, respectively.

Regarding `COc1ccc(/C=C/c2cc(OC)cc(OC)c2)cc1` [TRISMETHOXYRESVERATROL], the outcome in the data set with HT-29 [4] and in the data set on HT-29 [5] was inactive. Further, the result in the data set with HT-29 [6], in the data set with HT-29 [7], in the data set with HT-29 [8] and in the data set with HT-29 [9] was Active. In addition, the Drug uptake with Serum stood at 69.9 ng/mL. The Activity is 590.3 mm3 in the data set with HT-29 [2], 0.57 g in the data set on HT-29 [3] and 19.5 g in the data set on Mus musculus. The IC50 in the data set with HT-29 [1] came to 16.1 µM; in the data set with Caco-2 it was 12 µM.
